Source: ChEMBL document CHEMBL3045285, “Synthesis and insecticidal activities of novel anthranilic diamides containing modified N-pyridylpyrazoles” (2010)
Values after ≈ are worked out from the molar mass of the structure shown.

Columns and labels:
Assay type in all cases: functional
Mythimna separata [1] = assay: Insecticidal activity against fourth-instar larval stage of Mythimna separata (Oriental armyworm) in compound pretreated Zea mays L. Tangyu 10 leaves assessed as mortality at 5 mg/l at 25 +/-1 degC after 2 days
How it was run: (§1)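 Greenhouse-reared fourth-instar oriental armyworm larvae. Corn (Tangyu 10) leaves laid on moist filter paper in Petri dishes, sprayed with test solution (200 mg/L solution diluted in distilled water), then air-dried. Ten larvae per dish. Held at 25 ± 1 °C; mortality scored dead/alive 2 days post-treatment. Triplicate treatments, Abbott-corrected, 0–100 scale.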

Plutella xylostella [2] = assay: Insecticidal activity against second-instar larval stage of Plutella xylostella (diamondback moth) in cabbage leaves assessed as mortality at 10 mg/l at 25 +/-1 degC treated for 3 secs before larva infestation measured after 2 days by leaf-dip method; conditions: 48 h
How it was run: (§2)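 Greenhouse-reared diamondback moth larvae tested by leaf-dip method at 25 ± 1 °C. Test solution made at 200 mg/L, then diluted with distilled water to working concentrations. Mortality scored dead/alive, corrected with Abbott's formula and expressed on a 0–100 scale.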

Mythimna separata [3] = assay: Insecticidal activity against fourth-instar larval stage of Mythimna separata (Oriental armyworm) in compound pretreated Zea mays L. Tangyu 10 leaves assessed as mortality at 100 mg/l at 25 +/-1 degC after 2 days; how it was run: as §1
Plutella xylostella [4] = assay: Insecticidal activity against second-instar larval stage of Plutella xylostella (diamondback moth) in cabbage leaves assessed as mortality at 2.5 mg/l at 25 +/-1 degC treated for 3 secs before larva infestation measured after 2 days by leaf-dip method; conditions: 48 h; how it was run: as §2
Mythimna separata [5] = assay: Insecticidal activity against fourth-instar larval stage of Mythimna separata (Oriental armyworm) in compound pretreated Zea mays L. Tangyu 10 leaves assessed as mortality at 10 mg/l at 25 +/-1 degC after 2 days; how it was run: as §1
Plutella xylostella [6] = assay: Insecticidal activity against second-instar larval stage of Plutella xylostella (diamondback moth) in cabbage leaves assessed as mortality at 5 mg/l at 25 +/-1 degC treated for 3 secs before larva infestation measured after 2 days by leaf-dip method; conditions: 48 h; how it was run: as §2
Mythimna separata [7] = assay: Insecticidal activity against fourth-instar larval stage of Mythimna separata (Oriental armyworm) in compound pretreated Zea mays L. Tangyu 10 leaves assessed as mortality at 50 mg/l at 25 +/-1 degC after 2 days; how it was run: as §1
Mythimna separata [8] = assay: Insecticidal activity against fourth-instar larval stage of Mythimna separata (Oriental armyworm) in compound pretreated Zea mays L. Tangyu 10 leaves assessed as mortality at 200 mg/l at 25 +/-1 degC after 2 days; how it was run: as §1
Mythimna separata [9] = assay: Insecticidal activity against fourth-instar larval stage of Mythimna separata (Oriental armyworm) in compound pretreated Zea mays L. Tangyu 10 leaves assessed as mortality at 20 mg/l at 25 +/-1 degC after 2 days; how it was run: as §1
Plutella xylostella [10] = assay: Insecticidal activity against second-instar larval stage of Plutella xylostella (diamondback moth) in cabbage leaves assessed as mortality at 0.5 mg/l at 25 +/-1 degC treated for 3 secs before larva infestation measured after 2 days by leaf-dip method; conditions: 48 h; how it was run: as §2
Plutella xylostella [11] = assay: Insecticidal activity against second-instar larval stage of Plutella xylostella (diamondback moth) in cabbage leaves assessed as mortality at 0.25 mg/l at 25 +/-1 degC treated for 3 secs before larva infestation measured after 2 days by leaf-dip method; conditions: 48 h; how it was run: as §2
Plutella xylostella [12] = assay: Insecticidal activity against second-instar larval stage of Plutella xylostella (diamondback moth) in cabbage leaves assessed as mortality at 1 mg/l at 25 +/-1 degC treated for 3 secs before larva infestation measured after 2 days by leaf-dip method; conditions: 48 h; how it was run: as §2
Plutella xylostella [13] = assay: Insecticidal activity against second-instar larval stage of Plutella xylostella (diamondback moth) in cabbage leaves assessed as mortality at 20 mg/l at 25 +/-1 degC treated for 3 secs before larva infestation measured after 2 days by leaf-dip method; conditions: 48 h; how it was run: as §2
Plutella xylostella [14] = assay: Insecticidal activity against second-instar larval stage of Plutella xylostella (diamondback moth) in cabbage leaves assessed as mortality at 0.125 mg/l at 25 +/-1 degC treated for 3 secs before larva infestation measured after 2 days by leaf-dip method; conditions: 48 h; how it was run: as §2
Mythimna separata [15] = assay: Insecticidal activity against fourth-instar larval stage of Mythimna separata (Oriental armyworm) in compound pretreated Zea mays L. Tangyu 10 leaves assessed as mortality at 2.5 mg/l at 25 +/-1 degC after 2 days; how it was run: as §1
Plutella xylostella [16] = assay: Insecticidal activity against second-instar larval stage of Plutella xylostella (diamondback moth) in cabbage leaves assessed as mortality at 25 +/-1 degC treated for 3 secs before larva infestation measured after 2 days by leaf-dip method; conditions: 48 h; how it was run: as §2

| Structure (SMILES) | mortality at 5 µg/mL (Mythimna separata [1]) [%] | mortality at 10 µg/mL (Plutella xylostella [2]) [%] | mortality at 100 µg/mL (Mythimna separata [3]) [%] | mortality at 2.5 µg/mL (Plutella xylostella [4]) [%] | mortality at 10 µg/mL (Mythimna separata [5]) [%] | mortality at 5 µg/mL (Plutella xylostella [6]) [%] | mortality at 50 µg/mL (Mythimna separata [7]) [%] | mortality at 200 µg/mL (Mythimna separata [8]) [%] | mortality at 20 µg/mL (Mythimna separata [9]) [%] | mortality at 0.5 µg/mL (Plutella xylostella [10]) [%] | mortality at 0.25 µg/mL (Plutella xylostella [11]) [%] | mortality at 1 µg/mL (Plutella xylostella [12]) [%] | mortality at 20 µg/mL (Plutella xylostella [13]) [%] | mortality at 0.125 µg/mL (Plutella xylostella [14]) [%] | mortality at 2.5 µg/mL (Mythimna separata [15]) [%] | LC50 (Plutella xylostella [16]) [µg/mL] |
| --- | --- | --- | --- | --- | --- | --- | --- | --- | --- | --- | --- | --- | --- | --- | --- | --- |
| CNC(=O)c1cc(Cl)cc(C)c1NC(=O)c1cc(CNC(=O)C(F)(F)F)nn1-c1ncccc1Cl | 40 | 100 | 100 | 100 | 100 | 100 | 100 | 100 | 100 | 40 | 0 | 80 | 100 |  |  |  |
| CNC(=O)c1cc(C(=O)Nc2c(C)cc(Cl)cc2C(=O)NC(C)(C)C)n(-c2ncccc2Cl)n1 | 40 | 100 | 100 | 100 | 100 | 100 | 100 | 100 | 100 | 85 | 30 | 100 | 100 | 0 |  |  |
| CNC(=O)c1cc(Cl)cc(C)c1NC(=O)c1cc(Br)nn1-c1ncccc1Cl [CHLORANTRANILIPROLE] | 100 | 100 | 100 | 100 | 100 | 100 | 100 | 100 | 100 | 100 | 100 | 100 | 100 | 100 | 100 | 3.8 (≈ 7.87 µM) |
| CC(=O)OCc1cc(C(=O)Nc2c(C)cccc2C(=O)NC(C)C)n(-c2ncccc2Cl)n1 |  | 60 | 100 |  | 0 | 0 | 100 | 100 | 100 |  |  |  | 100 |  |  |  |
| CNC(=O)c1cc(Cl)cc(C)c1NC(=O)c1cc(COC(C)=O)nn1-c1ncccc1Cl |  | 90 | 100 | 45 | 0 | 70 | 100 | 100 | 100 |  |  | 0 | 100 |  |  |  |
| CNC(=O)c1cc(Cl)cc(C)c1NC(=O)c1cc(CN=[N+]=[N-])nn1-c1ncccc1Cl | 100 | 100 | 100 | 100 | 100 | 100 | 100 | 100 | 100 | 100 | 75 | 100 | 100 | 45 | 40 |  |
| CC(=O)OCc1cc(C(=O)Nc2c(C)cc(Cl)cc2C(=O)NC2CC2)n(-c2ncccc2Cl)n1 |  | 100 | 100 | 90 | 0 | 100 | 100 | 100 | 100 | 40 | 0 | 60 | 100 |  |  |  |
| CC(=O)OCc1cc(C(=O)Nc2c(C)cc(Cl)cc2C(=O)NC(C)(C)C)n(-c2ncccc2Cl)n1 | 20 | 100 | 100 | 95 | 100 | 100 | 100 | 100 | 100 | 50 | 25 | 70 | 100 | 0 |  |  |
| CNC(=O)c1cc(C(=O)Nc2c(C)cc(Cl)cc2C(=O)NC2CC2)n(-c2ncccc2Cl)n1 |  | 0 | 100 |  | 20 |  | 100 | 100 | 100 |  |  |  | 50 |  |  |  |
| CC(=O)OCc1cc(C(=O)Nc2c(C)cc(Cl)cc2C(=O)NC(C)C)n(-c2ncccc2Cl)n1 |  | 100 | 100 | 60 | 20 | 95 | 100 | 100 | 100 |  |  | 0 | 100 |  |  |  |
